In paper PMC3817326 (British Journal of Cancer, 2013):
Values belong to the compound of their own block, whether it stands above or below them.

Tests used:
[1] = Metabolic stability in mouse S9 fractions; type: in vitro ADME; settings: 60 min incubation with NADPH and mouse S9 fractions
[2] = Transwell permeability assay across caco-2 monolayers; type: in vitro ADME, human; settings: human, Caco-2
Summary of the method: (§1)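 Caco-2 monolayers in transwells were used to measure apical-to-basal absorption (PappA–B) and basal-to-apical secretion (PappB–A). Efflux ratio was calculated as PappB–A/PappA–B. Runs were made with or without ABC transporter inhibitors (FTC for ABCG2, verapamil for ABCB1), with vinblastine as an ABCB1 reference substrate.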

Ki-67 = settings: after 5 days of treatment; ref Li et al, 2012; cited from earlier work
[3] = test system: caspase 3/7 activity in HCT-116 cells; assay: Caspase 3/7 assay; type: cell-based, human; settings: 24 h
Summary of the method: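 Treated cells were transferred to opaque plates and incubated 1 h with a luminogenic caspase 3/7 reagent. Luminescence on a microplate counter gave caspase 3/7 activity, normalised to protein content.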

[4] = test system: A2780^AD cells, overexpressing ABCB1; assay: Growth inhibition in doxorubicin-resistant A2780AD cells vs parental A2780; type: cell-based
caco-2 monolayers = assay: Transwell permeability assay across caco-2 monolayers; type: in vitro ADME, human; settings: compounds tested at 10 μM
Summary of the method: as §1

Parent compound remaining [1]: < 10%
Compound: CC[C@H](CO)Nc1nc(NCc2ccccc2)c2ncn(C(C)C)c2n1 [roscovitine]

efflux ratio at 10 μM [2]: 8
Compound: CC[C@]1(O)C[C@@H]2CN(CCc3c([nH]c4ccccc34)[C@@](C(=O)OC)(c3cc4c(cc3OC)N(C)[C@H]3[C@@](O)(C(=O)OC)[C@H](OC(C)=O)[C@]5(CC)C=CCN6CC[C@]43[C@@H]65)C2)C1 [vinblastine]

Compound: CO[C@H]1C[C@@H]2CC[C@@H](C)[C@@](O)(O2)C(=O)C(=O)N2CCCC[C@H]2C(=O)O[C@H]([C@H](C)C[C@@H]2CC[C@@H](OCCO)[C@H](OC)C2)CC(=O)[C@H](C)/C=C(\C)[C@@H](O)[C@@H](OC)C(=O)[C@H](C)C[C@H](C)/C=C/C=C/C=C/1C [everolimus]
Decrease in Ki-67 (Ki-67): 1.6 fold

Permeability PappA–B across caco-2 cells (caco-2 monolayers): poorly absorbed
Compound: CC(C)c1cnn2c(NCc3ccccc3)cc(NCCCCCCN)nc12 [BS-181]
Caspase 3/7 activity [3]: only at the highest concentration tested
Potency in A2780^AD cells compared with parental A2780 [4]: equipotent
